Data set [1] is described as follows: Differential nuclear staining. The format is cell-based. The following applies: human, MCF-10A non-transformed mammary epithelial cells.
The test system of the next data set is YT NK-like (YT) cells. Briefly: Apoptosis/necrosis by annexin V-FITC and PI flow cytometry. The format is cell-based. The settings on record: 18 h; for mode of cell death: KTZ 15 μM, CTZ 10 μM, complexes 20–60 μM. In a few lines:
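YT NK-like cells were exposed to test compounds for 18 h, then handled on ice, stained together with annexin V-FITC and PI, and analysed by flow cytometry with about 10,000 events per sample. Controls were 0.3% v/v DMSO solvent, 600 μM H2O2 and untreated cells. Annexin-positive cells (early plus late) were summed as apoptotic, and PI-only cells counted as necrotic. Values are the mean of three independent measurements with SD.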
In general terms: In flow cytometry, cells or beads pass a laser one at a time.

For data set [2], the system named is all the cancer cells lines studied.
In data set [3] the test system is 22Rv1 human prostate cancer cells. Nature of the data set: Differential nuclear staining. The data set is classed as cell-based.
The next data set can be described thus: in vitro. The format is cell-based. The settings on record: human.
Data set [4] can be described thus: Differential nuclear staining. The settings on record: mouse, wild type mouse embryonic fibroblasts (MEFs). The data set is classed as cell-based.
The subject of data set [5] is LNCaP human prostate cancer cells. Nature of the data set: Differential nuclear staining. The data set is classed as cell-based.
The subject of data set [6] is YT NK-like lymphoblastic lymphoma cells. Nature of the data set: Differential nuclear staining. The format is cell-based.
The subject of data set [7] is human cervical HeLa cancer cells. Nature of the data set: Differential nuclear staining. The format is cell-based. The settings on record: for CC50: Homo sapiens, 20 h.
The subject of data set [8] is DU145 human prostate carcinoma cells. Nature of the data set: Differential nuclear staining. The format is cell-based.
Another data set relates to Calf Thymus (CT) DNA. Nature of the data set: Circular dichroism. The data set is classed as binding. The settings on record: 20 h at 37 °C, pH 7.39 Tris/HCl buffer, up to ri 2.0 (molar ratio drug/DNA). In a few lines:
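Test compound stocks (1.5 mM) were freshly made in water and added to freshly prepared CT DNA (60 μM) in 5 mM Tris/HCl, 50 mM NaClO4, pH 7.39, at drug/DNA molar ratios of 0.5–2.0. Samples were incubated 20 h at 37 °C. Spectra were recorded at 25 °C over 220–420 nm, blank-corrected with noise reduction, and expressed as […].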
(In general: CD spectra are sensitive to the conformation of chiral molecules.)

The structures appear in SMILES notation. Like-named read-outs stand apart in the source and are kept apart here.

As to `Clc1ccccc1C(c1ccccc1)(c1ccccc1)n1ccnc1` [CTZ, clotrimazole], the CC50 at 20 h in [1] came out at 79.4 µM; in the data set “in vitro”, 95.3 µM; in data set [4] it was 35.3 µM. In addition, in the data set on YT NK-like (YT) cells, the “apoptosis induced relative to any of the Ru-CTZ complexes” value is listed as at least 3 fold. In addition, in the data set with YT NK-like (YT) cells, the “mode of cell death” value is recorded as “preferentially through apoptosis”. In addition, the “cytotoxicity against cancer cell lines (in words)” value in data set [2] is given as “moderate cytotoxicity”. Besides, the “Relative Activity (R.A.)” value in data set [3] (22Rv1, relative to KTZ (1-6) or CTZ (7-12)) is recorded as 1; in [5] (LNCaP, relative to KTZ (1-6) or CTZ (7-12)), 1; in [6] (YT, relative to KTZ (1-6) or CTZ (7-12)), 1; in data set [7] (relative to KTZ (1-6) or CTZ (7-12)), 1; in data set [8] (DU145, relative to KTZ (1-6) or CTZ (7-12)), 1. Moreover, the CC50 in [3] (Homo sapiens, 22Rv1, 20 h) was determined as 19.2 µM; in data set [5] (Homo sapiens, LNCaP, 20 h) it was 15.4 µM; in data set [6] (20 h), 16.7 µM; in data set [7], 94.3 µM; in data set [8] (Homo sapiens, DU-145, 20 h) it was 43.6 µM. The “change of CD spectrum of CT DNA” value in the data set with Calf Thymus (CT) DNA is recorded as “no modifications”.
On to `CC(=O)N1CCN(c2ccc(OCC3COC(Cn4ccnc4)(c4ccc(Cl)cc4Cl)O3)cc2)CC1` (centres unmarked) [KTZ, ketoconazole], for which the results for the CC50 at 20 h in data set [1] and in data set [4] were 37 µM and 31.3 µM, respectively. The “mode of cell death” value in the data set with YT NK-like (YT) cells was “preferentially through apoptosis”. The CC50 stood at 24.2 µM in data set [3] (Homo sapiens, 22Rv1, 20 h); 27.9 µM in data set [5] (Homo sapiens, LNCaP, 20 h); 4.9 µM in data set [6] (20 h); 66.7 µM in [7]; 28.6 µM in data set [8] (Homo sapiens, DU-145, 20 h). In the data set with Calf Thymus (CT) DNA, the “change of CD spectrum of CT DNA” value is “no modifications”.
As to `Cc1ccc(C(C)C)cc1.Cc1ccc(C(C)C)cc1.[Cl][Ru][Cl].[Cl][Ru][Cl]` [Compound C3, [Ru(p-cymene)Cl2]2], the CC50 in data set [3] stood at 141 µM; in [5] it was 29 µM; in [6] it was 164 µM; in [8], 218 µM.
As to `C[SH](C)(=O)[Ru-]([Cl])([Cl])([Cl])([Cl])[SH](C)(C)=O.[Na+]` [Compound C1, Na[trans-RuCl4(DMSO)2]], the CC50 in [3] was 114 µM; in data set [5], 46.5 µM.

One may read the CC50 as the concentration at which the toxic effect on the cells reaches its halfway point. Read a high CC50 as better tolerance by the cells.
